Screening results: PubChem, several laboratories
TNAP act hi DEA – TNAP activators at high phosphate acceptor level, primary screen, biochemical, luminescence, uHTS; purified TNAP, CDP-star luminescence, 1 M DEA, 30 min; stronger effect = higher value; 0 = EDTA background, 1 = DMSO-only activity; activation factor at 20 µM; AID 1136, 2008; Alkaline phosphatase, tissue-nonspecific isozyme (Homo sapiens), P05186; 200,000 tested, under 10 active;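 active = activation factor at least 2 at 20 µM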
Target sequence (P05186 whole entry, looked up): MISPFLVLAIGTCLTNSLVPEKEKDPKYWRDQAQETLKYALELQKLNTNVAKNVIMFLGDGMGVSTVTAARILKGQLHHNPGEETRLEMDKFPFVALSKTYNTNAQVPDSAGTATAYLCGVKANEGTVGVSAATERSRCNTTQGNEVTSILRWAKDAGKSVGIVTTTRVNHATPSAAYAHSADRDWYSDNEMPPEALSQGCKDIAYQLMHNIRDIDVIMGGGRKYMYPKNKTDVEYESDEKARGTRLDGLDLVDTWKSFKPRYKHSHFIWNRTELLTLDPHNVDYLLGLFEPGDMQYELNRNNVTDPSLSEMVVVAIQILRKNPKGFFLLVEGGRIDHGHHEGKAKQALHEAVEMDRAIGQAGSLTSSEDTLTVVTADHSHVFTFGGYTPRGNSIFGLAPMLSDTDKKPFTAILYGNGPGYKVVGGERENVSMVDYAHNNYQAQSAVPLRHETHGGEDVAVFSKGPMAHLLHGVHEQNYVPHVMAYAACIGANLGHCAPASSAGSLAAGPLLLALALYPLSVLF
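Control set: EDTA negative control, DMSO positive control / Assay system: human TNAP / Quantity: TNAP 1/800 final / Evaluation: TNAP activation factor scaled between EDTA and DMSO control wells / Measured by: luminescent substrate turnover signal / Compound dosing: one dose, 20 µM / Times: 30 min enzyme reaction at room temperature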
BB579 growth dn – growth inhibitors of yeast BB579 in restrictive medium, primary screen, yeast lifespan-shortening project, S. cerevisiae. OD615, 48 h. inhibition, % at 10 µM. hit rate 0.51% among 140,000;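 active = inhibition above a set limit, 3 SD over the mean compound inhibition, cut at about 44% in these data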
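Test system: DeaD yeast strain BB579 / Buffer or medium: restrictive glucose-based CSMM-D medium / Doses: single 10 µM dose / Schedule: 4 h cell preincubation, 48 h compound exposure, 30 °C humidified / Technique: culture absorbance at 615 nm / Controls: amphotericin B positive control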
Yeast lifespan up – compounds extending yeast replicative lifespan, primary screen, S. cerevisiae, OD615; S. cerevisiae growth with nicotinamide; deaD strain in restrictive glucose medium; inhibition of the nicotinamide effect, % at 10 µM; hit rate 0.68% among 130,000;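 active = inhibition above a set limit, placed 3 SD over the median of all compounds, cut at about 26% in these data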;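 also: 0% = nicotinamide-treated wells and 100% = cells grown without nicotinamide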
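Test system: DeaD-strain S. cerevisiae / Buffer or medium: restrictive glucose medium / Also added: nicotinamide 1.5 mM / Doses: one concentration, 10 µM, DMSO 0.25% / Schedule: 48 h at 30 °C / Signal: OD615 measurement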
TNAP inh hiacc – human TNAP enzyme inhibitors, primary screen, biochemical, luminescent, high phosphate acceptor level, uHTS | purified TNAP, CDP-star luminescence, 1 M DEA | hit rate 0.03% among 200,000 | inhibition, % at 20 µM | AID 1135, 2008 | Alkaline phosphatase, tissue-nonspecific isozyme (Homo sapiens), P05186;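 active = over 50% inhibition of tissue-nonspecific alkaline phosphatase at 20 µM in the single-dose screen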;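 also: plate controls were DMSO wells for no effect and EDTA-quenched wells as full inhibition for full effect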
TNAP inh noacc – human TNAP enzyme inhibitors, primary screen, biochemical, luminescent, no phosphate acceptor, uHTS; Alkaline phosphatase, tissue-nonspecific isozyme (Homo sapiens), P05186; purified TNAP, CDP-star luminescence, 30 min; inhibition, % at 20 µM; hit rate 0.26% among 200,000;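 active = tissue-nonspecific alkaline phosphatase inhibition above about 50% at 20 µM in the single-dose screen, limit read from the data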;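 also: 0% = DMSO negative control and 100% = EDTA positive control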
RAM inhibit – inhibitors of the yeast RAM network, primary screen, dse1pr::URA3 reporter, 5-FOA selection | S. cerevisiae dse1pr::URA3 reporter, 5-FOA growth OD615, 2 d; analog-sensitive cbk1-as2 kinase mutant strain | AID 868, 2007 | inhibition, % at 50 µM | hit rate 1.8% among 190,000;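 active = inhibition above a set limit, 3 SD over mean compound inhibition, cut at about 8.4% in these data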;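 also: 0% = DMSO-only wells with no growth and 100% = 10 µM 1-NA-PP1 full growth; inhibition rescues growth on 5-FOA so higher OD means more RAM inhibition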
An asterisk follows results filed as active; . = not tested or not shown. In the library only some 2.8% were active in any assay of this set; here they are far more common.

SMILES	TNAP act hi DEA	BB579 growth dn	Yeast lifespan up	TNAP inh hiacc	TNAP inh noacc	RAM inhibit
O=C(CSc1nnc(SCc2ccccc2)s1)N/N=C/c1c(Cl)cccc1Cl	1.1	-23	14	-5	-2	10*
c1ccc(-c2ccc(C(c3ccccc3)n3ccnc3)cc2)cc1 (stereo unspecified)	1	96*	-7	-2	-74	0
O=C(CSC1=NS(=O)(=O)c2ccccc21)Nc1ccccc1	1	73*	-11	-3	-35	-1
O=C(NCc1ccccc1Cl)C1CCN(C(=O)c2sccc2-n2cccc2)CC1	1	-29	-1	-4	-5	8.9*
Cc1cccc(Cc2cnc(NC(=O)C3=NCCN3)s2)c1	1	.	.	-3	-32	2
CCSC1=N/C(=C\c2ccccc2)C(=O)N1c1ccc(OC)cc1	1.1	.	.	-6	-5	10*
Nn1cc(-c2ccccc2)nc1SCC(=O)N1CCN(S(=O)(=O)c2ccc(Cl)cc2)CC1	1	-11	0	-2	-13	9.8*
O=C(N[C@@H](Cc1ccccc1)C(=O)OCc1ccccc1)c1nc[nH]c1C(=O)NC(c1ccccc1)c1ccccc1	1.1	.	.	-6	-5	5
Cc1ccc(C(=O)NNC(=O)CCN2C(=O)C3CCCCC3C2=O)cc1 (stereo unspecified)	1	-16	-3	-3	-27	0
Cc1ccc(-c2cc(C(=O)N/N=C/c3cccnc3)n[nH]2)o1	1	-9	-4	-1	71*	2
COc1ccc(CNc2oc(COc3ccccc3)nc2C#N)cc1	1	-16	-9	0	-9	5
CCOC12NC(=O)CC(=O)N1C(c1ccccc1)=CS2 (stereo unspecified)	1	-23	-10	2	-14	9.9*
CC(=O)OCC1(C)CN(c2ccccc2)N(C(=O)c2ccc(F)cc2)C1=O (stereo unspecified)	0.9	.	.	8	8	-1
CCOC(=O)c1c(NC(=O)c2ccc(C)cc2)sc2c1CC(C)(C)OC2	1	-56	4	4	-3	10*
OC(COc1ccc2c(c1)OCO2)CN1CCN(c2ccc(F)cc2)CC1 (stereo unspecified)	1	.	.	-4	2	1
O=C(Cn1nnc(-c2ccc(CN3CCOCC3)cc2)n1)N(c1ccccc1)c1ccccc1	1	.	.	-1	-8	1
O=C(CSCc1cccc(CSCC(=O)Nc2ccc3ccccc3c2)n1)Nc1ccc2ccccc2c1	1.1	-67	-6	-8	-38	7
CC(C)c1ccc(/C=C2\SC(N3CCCC3)=NC2=O)cc1	1	-59	34*	-4	-6	4
CCC(=O)n1nc(-c2ccc(OC)cc2)nc1N	1	-4	-28	-3	51*	1
CC1(C)CC(=O)C=C(NCc2ccc(Cl)c(Cl)c2)C1	1	-33	0	-4	-8	0
COc1ccccc1NC(=O)N(Cc1ccc2c(c1)OCO2)Cc1nc2ccccc2c(=O)[nH]1	1.1	-58	-9	-6	-8	8
O=C(Nc1ccc(C(=O)O)cc1)/C(=C\c1ccc2c(c1)OCO2)NC(=O)c1ccccc1	1	.	.	-4	-5	9.2*
C=CCNC(=O)c1c(Br)cnn1-c1ccc(C)cc1	1.1	.	.	-6	-8	-1
CCCc1cc(-c2n[nH]c(=S)n2C(C)c2ccccc2)cs1 (stereo unspecified)	1	50*	12	-3	13	2
COc1ccccc1C(=O)Nc1sc(C(=O)N2CCCC2)c(C)c1C#N	1.1	.	.	-5	-15	8.5*
SMILES	TNAP act hi DEA	BB579 growth dn	Yeast lifespan up	TNAP inh hiacc	TNAP inh noacc	RAM inhibit
COc1ccc(CNC(=O)CS(=O)CC(=O)O)cc1OC (stereo unspecified)	1	.	.	-3	-9	0
COc1cc(S(=O)(=O)NC2CCCCC2C)ccc1-n1cnnn1 (stereo unspecified)	1	.	.	-4	-3	2
O=C(NCCO)C(=O)c1c(-c2ccccc2)cc2ccccn12	1	.	.	1	1	2
O=C(Cc1ccccc1)Nc1ccc(NC(=O)c2cccs2)cc1Cl	1	.	.	-5	-11	4
CCOC(=O)/C(=N\Nc1ccccc1Cl)N1CCN(Cc2ccccc2)CC1	1	59*	-8	4	-7	-2
Cc1ccc(CSc2ccc3nnc(-c4ccccn4)n3n2)cc1	1	.	.	-2	-6	1
CC(C)c1ccc(NC(=S)NCCc2c[nH]c3ccccc23)cc1	1	55*	-5	0	-11	5
N#CCC(=O)Nc1ncn(Cc2ccccc2Cl)n1	1	-20	-8	1	-11	1
Cn1c(SCC(=O)N/N=C/c2ccc([N+](=O)[O-])s2)nnc1-c1ccc(Cl)cc1	0.9	99*	-6	5	9	-1
COc1ccc(CCNc2ccc(S(=O)(=O)N3CCCC3)cc2[N+](=O)[O-])cc1	0.9	-24	0	8	-5	11*
Cc1cc2cc(CNC(=S)NCc3ccccc3)ccc2n1C	1	.	.	-4	-25	6
CN1CCN(S(=O)(=O)c2ccc(N(C)Cc3cccs3)nc2)CC1	0.9	-52	-8	6	3	0
CCOc1ccc2nc(NC(=O)C3CCCN(S(=O)(=O)c4cccs4)C3)sc2c1 (stereo unspecified)	1	-61	2	0	-2	1
O=C(OCc1nnc(-c2ccccc2)o1)C1CCN(S(=O)(=O)c2cccs2)CC1	1.1	-1	-3	-7	-12	0
CCOc1ccc(NCc2nc3ccccc3n2CCOc2ccccc2)cc1	1	48*	42*	2	-4	0
O=C(COc1ccc(Br)cc1Cl)NC(=O)Nc1ccc2c(c1)OCCO2	1	.	.	-4	-2	1
CCCC(=O)NC(=S)Nc1cccc(Cl)c1N1CCCCC1	0.9	-26	2	6	0	8.7*
Nn1cc(-c2ccccc2)nc1SCC(=O)N1CCN(S(=O)(=O)c2ccc3ccccc3c2)CC1	1	-5	-7	0	-3	1
Cc1ccc(S(=O)(=O)Oc2ccccc2/C=N/NC(N)=S)cc1	1	-32	11	1	-6	9.1*
CCCN1CNC(=S)N(CC2CCCO2)C1 (stereo unspecified)	1.1	-14	-2	-6	-7	1
O=C1CSC(=S)N1Cc1cccnc1	1	-53	-6	-2	-122	2
